Experimental data: ChEMBL document CHEMBL1135174, “The synthesis and structure-activity relationships of 4-aryl-3-aminoquinolin-2-ones: a new class of calcium-dependent, large conductance, potassium (maxi-K) channel openers targeted for post-stroke neuroprotection” (Bioorg Med Chem Lett, 2002)

Key:
[1] = species: Xenopus laevis; assay: Tested for the effect on maxi-K-mediated outward current (mSlo) in Xenopus laevis oocytes at 20 uM; format: functional, frog
Procedure, shortened: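 Two-electrode voltage clamp was run on Xenopus laevis oocytes expressing cloned mSlo maxi-K channels. A single drug concentration was tested in at least five oocytes against iberiotoxin-sensitive outward K+ current. Output is the average percentage change in current relative to the drug-free control (100%).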

[2] = system: Rattus norvegicus; assay: (§1) Tested for concentration in brain after intravenous administration (4.7 mg/kg) to male rats; format: ADME, organism-based; conditions: in vivo
Procedure, shortened: (§2)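 Male rats got an iv bolus of 4.7 mg/kg, N=3 at each time point. Whole brain and plasma were sampled through 24 h. AUC (ng-h/mL plasma, ng-h/g brain) was calculated by the trapezoidal rule over 0–24 h. Brain/plasma ratio was taken from the AUC values. Cmax, Tmax and elimination half-lives were derived for brain and plasma.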

[3] = Tested for plasma concentration after intravenous administration (4.7 mg/kg) to male rats; format: ADME, organism-based; conditions: rat; procedure, shortened: as §2
[4] = as §1; format: ADME, organism-based; design: dose 4.7 mg/kg, route intravenous; conditions: rat; procedure, shortened: as §2
[5] = Compound was evaluated for Tmax in brain after intravenous administration in male rats; format: ADME, organism-based; conditions: rat; procedure, shortened: as §2
[6] = Ratio of the AUC values of brain and plasma after intravenous administration (4.7 mg/kg) to male rats was evaluated; format: ADME, organism-based; conditions: rat; procedure, shortened: as §2
[7] = Ratio in brain and plasma after 0.25 hrs of intravenous administration (5 mg/kg) to male rats was evaluated; format: ADME, organism-based; conditions: rat
Procedure, shortened: (§3)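 Male rats got a single iv bolus of 5 mg/kg. Plasma and whole brain were sampled at 0.25 h and 2 h. Plasma is in ng/mL and brain in ng/g wet weight, each the mean of three animals ± standard deviation. Brain detection limit was 50 ng/g. Brain/plasma ratio was computed at each time point.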

[8] = Ratio in brain and plasma after 2 hrs of intravenous administration (5 mg/kg) to male rats was evaluated; format: ADME, organism-based; conditions: rat; procedure, shortened: as §3
[9] = Half-life in brain after intravenous administration (4.7 mg/kg) to male rats; format: ADME, organism-based; conditions: rat; procedure, shortened: as §2
[10] = Half-life in plasma after intravenous administration (4.7 mg/kg) to male rats; format: ADME, organism-based; conditions: rat; procedure, shortened: as §2
[11] = Tested for concentration in brain after 0.25 hrs of intravenous administration (5 mg/kg) to male rats; format: ADME, organism-based; conditions: rat; procedure, shortened: as §3
[12] = Tested for concentration in brain after 2 hrs of intravenous administration (5 mg/kg) to male rats; format: ADME, organism-based; conditions: rat; procedure, shortened: as §3
[13] = Tested for plasma concentration in the after 0.25 hrs of intravenous administration (5 mg/kg) to male rats; format: ADME, organism-based; conditions: rat; procedure, shortened: as §3
[14] = Tested for plasma concentration in the after 2 hrs of intravenous administration (5 mg/kg) to male rats; format: ADME, organism-based; conditions: rat; procedure, shortened: as §3
[15] = Tested for ratio in brain and plasma after 0.25 hrs of intravenous administration (5 mg/kg) to male rats; format: ADME, organism-based; conditions: rat; procedure, shortened: as §3
[16] = Tested for ratio in brain and plasma after 2 hrs of intravenous administration (5 mg/kg) to male rats; format: ADME, organism-based; conditions: rat; procedure, shortened: as §3
[17] = Tested for plasma concentration after 0.25 hrs of intravenous administration (5 mg/kg) to male rats; format: ADME, organism-based; conditions: rat; procedure, shortened: as §3
[18] = Tested for plasma concentration after 2 hrs of intravenous administration (5 mg/kg) to male rats; format: ADME, organism-based; conditions: rat; procedure, shortened: as §3

SMILES: Nc1c(O)nc2c(C(F)(F)F)cccc2c1-c1cc(Cl)ccc1O
- Increase [1]: 112%

SMILES: Nc1c(O)nc2ccc(C(F)(F)F)cc2c1-c1cc(Cl)ccc1O
- AUC [2]: 19300 ng·h/g
- AUC [3]: 2700 ng·h/mL
- Cmax [4]: 1990 ng/g
- Tmax [5]: 4.8 min
- Kp [6]: 7.1
- Kp at 0.25 h [7]: 1.6
- Kp at 2 h [8]: 5.3
- half-life [9]: 486 min
- half-life [10]: 456 min
- concentration at 0.25 h [11]: 1310 ng/g
- concentration at 2 h [12]: 1490 ng/g
- concentration at 0.25 h [13]: 802 ng/mL
- concentration at 2 h [14]: 281 ng/mL
- Increase [1]: 186%

SMILES: O=S(=O)(Nc1c(O)nc2cc(C(F)(F)F)ccc2c1-c1cc(Cl)ccc1O)C(F)(F)F
- Increase [1]: 213%

SMILES: O=c1[nH]c2cc(C(F)(F)F)ccc2n1-c1cc(Cl)ccc1O
- Increase [1]: 132%

SMILES: Nc1c(O)nc2ccc(C(F)(F)F)cc2c1-c1ccccc1O
- Increase [1]: 137%

SMILES: Nc1c(O)nc2cc(C(F)(F)F)ccc2c1-c1cc(Cl)ccc1O
- Kp at 0.25 h [15]: 1.3
- Kp at 2 h [16]: 4.4
- concentration at 0.25 h [11]: 1470 ng/g
- concentration at 2 h [12]: 1480 ng/g
- concentration at 0.25 h [17]: 1170 ng/mL
- concentration at 2 h [18]: 339 ng/mL
- Increase [1]: 159%

SMILES: Nc1c(O)nc2ccc(C(F)(F)F)cc2c1-c1ccccc1
- Increase [1]: 111%

SMILES: Nc1c(O)nc2cccc(C(F)(F)F)c2c1-c1cc(Cl)ccc1O
- Increase [1]: 191%

SMILES: O=S(=O)(Nc1c(O)nc2ccc(C(F)(F)F)cc2c1-c1cc(Cl)ccc1O)C(F)(F)F
- concentration at 0.25 h [11]: < 50 ng/g
- concentration at 2 h [12]: < 50 ng/g
- concentration at 0.25 h [13]: 1230 ng/mL
- concentration at 2 h [14]: 125 ng/mL
- Increase [1]: 343%

SMILES: CC(=O)Nc1c(O)nc2ccc(C(F)(F)F)cc2c1-c1cc(Cl)ccc1O
- Increase [1]: 120%

SMILES: CS(=O)(=O)Nc1c(O)nc2ccc(C(F)(F)F)cc2c1-c1cc(Cl)ccc1O
- Increase [1]: 164%

SMILES: Nc1c(O)nc2ccccc2c1-c1cc(Cl)ccc1O
- Increase [1]: 114%

SMILES: COc1ccc(Cl)cc1-c1c(N)c(O)nc2ccccc12
- Increase [1]: 108%

SMILES: Nc1c(O)nc2ccc(Cl)cc2c1-c1cc(Cl)ccc1O
- Increase [1]: 157%
